Key:
[1] = (§1) Cytotoxicity on COS A6 cells in the absence of 10% fetal calf serum(FCS); assay type: functional; conditions: read-out: LD50 (the source's name)
Method in brief: (§2)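 COS A6 cells, which are cloned progeny that constitutively release viral capsids, were cultured without fetal calf serum and exposed to compound. Viability was read by MTT stain assay, and the LD50 was derived from it.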

[2] = biological target: T1, Human immunodeficiency virus type 1 protease (Human immunodeficiency virus 1, UniProt Q72874); assay: Inhibition of HIV-1 protease in 5%DMSO
Method in brief: (§3)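 Purified recombinant HIV PR activity was followed by cleavage of a decapeptide substrate. Incubation was 30–45 min at 37 °C, and hydrolysis products were quantified by HPLC.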

[3] = biological target: T1, Human immunodeficiency virus type 1 protease; assay: Inhibition of HIV-1 protease in 10% fetal calf serum(FCS)
Method in brief: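 COS A6 cells, which constitutively release viral capsids, were exposed to inhibitor in Dulbecco's PBS for 15 min. An equal volume of medium with 10% FCS plus inhibitor was then added and incubation continued for 3.75 h. Capsids were isolated from the supernatant, and polyprotein processing was scored as p24 by ELISA.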

[4] = biological target: Human immunodeficiency virus type 2 pol protein (Human immunodeficiency virus 2, UniProt P88142); assay: Inhibition of HIV-2 protease in 5%DMSO; method in brief: as §3
Human immunodeficiency virus type 2 pol protein, sequence (P88142 whole entry): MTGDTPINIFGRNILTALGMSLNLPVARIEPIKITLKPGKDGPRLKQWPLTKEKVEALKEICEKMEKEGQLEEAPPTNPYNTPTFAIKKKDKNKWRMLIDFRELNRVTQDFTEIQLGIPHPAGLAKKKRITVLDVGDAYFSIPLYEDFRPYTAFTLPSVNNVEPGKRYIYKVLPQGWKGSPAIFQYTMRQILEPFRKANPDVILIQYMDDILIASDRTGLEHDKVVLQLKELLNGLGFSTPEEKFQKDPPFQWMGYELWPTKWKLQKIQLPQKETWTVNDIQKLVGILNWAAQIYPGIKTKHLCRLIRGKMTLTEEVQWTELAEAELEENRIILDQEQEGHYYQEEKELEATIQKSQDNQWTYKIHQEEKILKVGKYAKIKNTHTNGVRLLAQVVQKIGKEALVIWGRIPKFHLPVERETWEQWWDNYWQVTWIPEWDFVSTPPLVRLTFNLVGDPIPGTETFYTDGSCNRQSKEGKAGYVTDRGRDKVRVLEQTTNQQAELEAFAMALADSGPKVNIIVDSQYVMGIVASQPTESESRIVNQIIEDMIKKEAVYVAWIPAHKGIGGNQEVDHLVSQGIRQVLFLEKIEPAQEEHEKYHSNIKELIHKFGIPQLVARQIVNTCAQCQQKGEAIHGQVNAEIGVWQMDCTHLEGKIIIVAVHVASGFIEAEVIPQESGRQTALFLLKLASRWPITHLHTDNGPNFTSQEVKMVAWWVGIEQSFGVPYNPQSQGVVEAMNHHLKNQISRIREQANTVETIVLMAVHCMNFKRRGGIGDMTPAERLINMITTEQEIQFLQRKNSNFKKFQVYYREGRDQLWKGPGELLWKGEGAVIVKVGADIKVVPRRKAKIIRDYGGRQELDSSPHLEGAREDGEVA

[5] = biological target: T1, Human immunodeficiency virus type 1 protease; assay: Inhibitory concentration against HIV-1 protease in the absence of DMSO
Method in brief: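 The water-soluble dipotassium salt was tested against aspartyl proteases with no DMSO present, and IC50 values were determined.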

[6] = system: COS A6; assay: as §1; assay type: functional; method in brief: as §2
[7] = biological target: HIV-2 protease (Human immunodeficiency virus 2); assay: Inhibitory concentration against HIV-2 protease in the absence of DMSO

Compound	CC50 ([1]; COS A6) [µM]	IC50 [2] [µM]	IC50 [3] [µM]	IC50 [4] [µM]	CC50 [1] [µM]	IC50 [5] [µM]	LD50 [6] [µM]	IC50 [7] [µM]
CC1=C(C(COC(=O)c2ccc(N(C)C)cc2)OC(=O)c2ccc(N(C)C)cc2)c2cc3nc(cc4[nH]c(cc5[nH]c(cc1n2)c(C)c5CCC(=O)O)c(CCC(=O)O)c4C)C(C(COC(=O)c1ccc(N(C)C)cc1)OC(=O)c1ccc(N(C)C)cc1)=C3C (stereo unspecified)	> 250	7	75	18				
CC1=C(CCC(=O)O)c2cc3[nH]c(cc4[nH]c(cc5nc(cc1n2)C(C)=C5C(COC(=O)C1=CC1)OC(=O)C1=CC1)c(C)c4C(COC(=O)C1=CC1)OC(=O)C1=CC1)c(C)c3CCC(=O)O (stereo in doubt)		12	> 150	11	250			
CC1=C(CCC(=O)O)c2cc3[nH]c(cc4[nH]c(cc5nc(cc1n2)C(C)=C5C(COC(=O)C1=CCC1)OC(=O)C1=CCC1)c(C)c4C(COC(=O)C1=CCC1)OC(=O)C1=CCC1)c(C)c3CCC(=O)O (stereo unspecified)	25	0.7	10	1.55		0.9		
3-[18-(2-Carboxy-ethyl)-8,13-bis-(1,2-diacetoxy-ethyl)-3,7,12,17-tetramethyl-22,24-dihydro-porphin-2-yl]-propionic acid;Co complex [listing 1 of 2 here]			25					
CC1=C(C(COC(=O)c2ccc3ccccc3c2)OC(=O)c2ccc3ccccc3c2)c2cc3nc(cc4[nH]c(cc5[nH]c(cc1n2)c(C)c5CCC(=O)O)c(CCC(=O)O)c4C)C(C(COC(=O)c1ccc2ccccc2c1)OC(=O)c1ccc2ccccc2c1)=C3C (stereo unspecified)	250	14	> 150	23				
3-[18-(2-Carboxy-ethyl)-8,13-bis-(1,2-diacetoxy-ethyl)-3,7,12,17-tetramethyl-22,24-dihydro-porphin-2-yl]-propionic acid;Cu complex [listing 1 of 2 here]							80	
3-[18-(2-Carboxy-ethyl)-8,13-bis-(1,2-diacetoxy-ethyl)-3,7,12,17-tetramethyl-22,24-dihydro-porphin-2-yl]-propionic acid;Cu complex [listing 2 of 2 here]								0.47
CC1=C(C(O)CO)c2cc3nc(cc4[nH]c(cc5[nH]c(cc1n2)c(C)c5CCC(=O)O)c(CCC(=O)O)c4C)C(C(O)CO)=C3C (stereo unspecified)	250	280	> 200	480				
C=CC1=C(C)c2cc3[nH]c(cc4nc(cc5[nH]c(cc1n2)c(C)c5CCC(=O)O)C(CCC(=O)O)=C4C)c(C)c3C=C [PROTOPORPHYRIN]	< 50	300	> 200	500				
3-[18-(2-Carboxy-ethyl)-8,13-bis-(1,2-diacetoxy-ethyl)-3,7,12,17-tetramethyl-22,24-dihydro-porphin-2-yl]-propionic acid;Co complex [listing 2 of 2 here]							150	
CC1=C(C(COC(=O)c2ccccc2)OC(=O)c2ccccc2)c2cc3nc(cc4[nH]c(cc5[nH]c(cc1n2)c(C)c5CCC(=O)O)c(CCC(=O)O)c4C)C(C(COC(=O)c1ccccc1)OC(=O)c1ccccc1)=C3C (stereo unspecified)	250	14	> 100	30				
3-[18-(2-Carboxy-ethyl)-8,13-bis-(1,2-diacetoxy-ethyl)-3,7,12,17-tetramethyl-22,24-dihydro-porphin-2-yl]-propionic acid;Mn complex							70	
CC[C@H](C)[C@H](NC(=O)[C@H](C(C)C)[C@@H](O)[C@H](O)[C@H](CC1CCCCC1)NC(=O)[C@H](Cc1c[nH]cn1)NC(=O)COc1cccc2ccccc12)C(=O)NCc1ccccn1	45	< 0.001	0.75	0.03				
CC1=C(C(COC(=O)C23C[C@H]4C[C@@H](C2)C[C@@H](C3)C4)OC(=O)C23C[C@H]4C[C@@H](C2)C[C@@H](C3)C4)c2cc3nc(cc4[nH]c(cc5[nH]c(cc1n2)c(C)c5CCC(=O)O)c(CCC(=O)O)c4C)C(C(COC(=O)C12C[C@H]4C[C@@H](C1)C[C@@H](C2)C4)OC(=O)C12C[C@H]4C[C@@H](C1)C[C@@H](C2)C4)=C3C (stereo partly specified)	250	5		13				

From ChEMBL document CHEMBL1126254, “Specific inhibition of HIV-1 protease by boronated porphyrins” (J Med Chem, 1992)
